Assay [1] can be described thus: HUVEC growth inhibition – cell-based, human, primary screen (AID 575;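 active = viability at or below 30% in both replicate assays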;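 note: 100% = median of untreated cell wells with 0.1% DMSO on each plate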). The note with it: HUVEC proliferation, CellTiter-Glo luminescence, 72 h; at 10 µM; stronger effect = lower value. The procedure, abridged: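 Test system: HUVEC primary cells. Quantity: 1250 endothelial cells in each well. Dosing: single-point 10 µM, DMSO 0.1% final. Incubation: 72 h treatment at 37 °C. Measured by: CTG luminescence. Control set: DMSO cell controls and MePR drug controls. Plate: collagen-coated 384-well format.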

The nature of assay [2]: H69AR cell proliferation blockers – human, duplicate replicates, primary screen (AID 580).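 Note: 100% = mean luminescence of untreated wells and 0% = no signal.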 The note with it: H69AR lung tumor cells viability, ATP luminescence, 72 h; at 10 µM; stronger effect = lower value.
Assay [3] is described as follows: MRP1 drug-resistance reversers in H69AR cells – cell-based, doxorubicin co-treatment, pilot screen (AID 601;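 active = viability loss from added drug above about 55%, and viability with drug at most 40%, in both replicates, limit read from the data, passing the limit was not always enough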). To be noted: CellTiter-Glo, 72 h, at 10 µM; for differential viability (reversal): stronger effect = higher value.
Assay [4] in a line: yeast transport mutant growth inhibition pilot in 384-well plates, post-Golgi transport modulator project (AID 636; in the data active = inhibition above about 31%). To be noted: absorbance 615 nm, about 18 h, stronger effect = higher value.
Assay [5] in a line: growth suppression of yeast trafficking mutant, preliminary HTS, modulators of trafficking downstream of Golgi apparatus project, 1536-format plate, OD 615 nm (AID 637; in the data active = inhibition above about 30%). The note with it: yeast transport mutant growth, absorbance 615 nm, 18 h; stronger effect = higher value.
Where [6] appears, read: H69AR cells + 2 uM doxorubicin, measured here: viability with 2 uM doxorubicin, stronger effect = lower value.
Setting [7] is: H69AR cells, compound alone cytotoxicity.

Active and inactive are the calls of the source.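 Rule for the calls, unless noted: active = viability at or under a set limit in both replicates, limit being median viability minus 3 SD (cut at about 48% in these data, passing the limit was not always enough); inconclusive = at or under the limit in just one replicate; inactive = at or above the limit in both replicates.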

Turning to `COc1ccc(S(=O)(=O)N2CCC(C(=O)NCc3ccco3)CC2)cc1`, the viability in assay [1] was 93.8% (inactive); in assay [2], 86.6% (inactive); in assay [3] (setting [6]), 88.5%; in assay [3] (setting [7]) it was 86.6%. Also, the differential viability (reversal) in assay [3] (H69AR cells + 2 uM doxorubicin) was -1.91% (inactive). For the same compound, the inhibition in assay [4] was -4.53% (inactive); in assay [5], -3.97% (inactive).

As for `COc1ccc(-c2nn3c(-c4cccc(C)c4)nnc3s2)cc1OC`, the viability was 51.1% (inactive) in assay [1], 35.2% (active) in assay [2], 79.2% in assay [3] (setting [6]) and 35.2% in assay [3] (setting [7]). Besides, the differential viability (reversal) in assay [3] (H69AR cells + 2 uM doxorubicin) was -44% (inactive). Further, the inhibition is -0.4% (inactive) in assay [4] and -4.13% (inactive) in assay [5].

Regarding `COc1ccc(CN(C(=O)CSc2nnc(-c3ccccc3F)o2)c2ccc(F)cc2)cc1`, the viability was 101% (inactive) in assay [1], 101% (inactive) in assay [2], 98.8% in assay [3] (setting [6]) and 101% in assay [3] (setting [7]). In addition, in assay [3] (H69AR cells + 2 uM doxorubicin), the differential viability (reversal) was 2.2% (inactive). In addition, the inhibition in assay [4] is -5.2% (inactive); in assay [5] it was 2.7% (inactive).

As to `c1ccc(-c2nn3nnnc3c3ccccc23)cc1`, the viability in assay [1] is 105% (inactive); in assay [2] it was 90.8% (inactive); in assay [3] (setting [6]), 90.3%; in assay [3] (setting [7]), 90.8%. In addition, in assay [3] (H69AR cells + 2 uM doxorubicin), the differential viability (reversal) was 0.43% (inactive). Further, the inhibition is -1.04% (inactive) in assay [4] and 0.79% (inactive) in assay [5].

Consider `COc1ccc(S(=O)(=O)NC(C)C(=O)Nc2cccc(C(C)=O)c2)cc1` (stereo not drawn), for which the viability in assay [1] is 114% (inactive); in assay [2], 98.1% (inactive); in assay [3] (setting [6]) it was 88.9%; in assay [3] (setting [7]), 98.1%. Also, in assay [3] (H69AR cells + 2 uM doxorubicin), the differential viability (reversal) is 9.17% (inactive). The inhibition was -4.8% (inactive) in assay [4] and 0.16% (inactive) in assay [5].

As for `Cc1c(C(=O)NCc2ccccn2)oc2ccccc12`, the viability in assay [1] was 99.6% (inactive); in assay [2] it was 106% (inactive); in assay [3] (setting [6]) it was 80.5%; in assay [3] (setting [7]) it was 106%. Besides, the differential viability (reversal) in assay [3] (H69AR cells + 2 uM doxorubicin) is 25.7% (inactive). In addition, the values for the inhibition in assay [4] and in assay [5] were -0.92% (inactive) and 17.9% (inactive), respectively.

For `O=C(NCc1ccco1)c1noc2c1CCCCC2`, the viability was 96.4% (inactive) in assay [1], 78.4% (inactive) in assay [2], 72.6% in assay [3] (setting [6]) and 78.4% in assay [3] (setting [7]). Also, the differential viability (reversal) in assay [3] (H69AR cells + 2 uM doxorubicin) was 5.79% (inactive). For the same compound, the figures for the inhibition in assay [4] and in assay [5] were -3.64% (inactive) and -0.95% (inactive), respectively.

Consider `CSc1cccc(NC(=O)C2CCN(S(C)(=O)=O)CC2)c1`, for which the viability in assay [1] was 107% (inactive); in assay [2] it was 90.3% (inactive); in assay [3] (setting [6]), 89.6%; in assay [3] (setting [7]), 90.3%. In assay [3] (H69AR cells + 2 uM doxorubicin), the differential viability (reversal) is 0.77% (inactive). For the same compound, the inhibition is -4.08% (inactive) in assay [4] and 2.06% (inactive) in assay [5].

Regarding `CN1CCCC(OC(=O)c2ccc3c(c2)OCCO3)C1` (stereo not drawn), the viability in assay [1] is 103% (inactive); in assay [2] it was 106% (inactive); in assay [3] (setting [6]), 86.7%; in assay [3] (setting [7]), 106%. In assay [3] (H69AR cells + 2 uM doxorubicin), the differential viability (reversal) is 19.1% (inactive). Moreover, the inhibition is -4.4% (inactive) in assay [4] and -2.06% (inactive) in assay [5].

For the compound `CCCCCC1NC(=O)NC1CCCCCC(=O)O` (stereo not drawn), the viability is 98.5% (inactive) in assay [1], 104% (inactive) in assay [2], 89.2% in assay [3] (setting [6]) and 104% in assay [3] (setting [7]). In addition, the differential viability (reversal) in assay [3] (H69AR cells + 2 uM doxorubicin) was 14.3% (inactive). For the same compound, the figures for the inhibition in assay [4] and in assay [5] were -0.91% (inactive) and -2.22% (inactive), respectively.

Regarding `O=C(CN1CCN(c2ncc(C(F)(F)F)cc2Cl)CC1)Nc1ccc2c(c1)OCO2`, the viability in assay [1] is 85.7% (inactive); in assay [2], 93.2% (inactive); in assay [3] (setting [6]) it was 92.9%; in assay [3] (setting [7]), 93.2%. Moreover, the differential viability (reversal) in assay [3] (H69AR cells + 2 uM doxorubicin) was 0.28% (inactive). In addition, the inhibition in assay [4] was 0.65% (inactive); in assay [5] it was -4.29% (inactive).

For `COc1ccccc1Cn1c(-c2ccco2)nc2nc3ccccc3nc21`, the viability in assay [1] is 52.5% (inactive); in assay [2], 59.9% (inactive); in assay [3] (setting [6]) it was 52.6%; in assay [3] (setting [7]), 59.9%. Besides, in assay [3] (H69AR cells + 2 uM doxorubicin), the differential viability (reversal) is 7.3% (inactive). In addition, the inhibition in assay [4] was -6.93% (inactive); in assay [5], 8.41% (inactive).

For `CC1Cc2ccccc2N1S(=O)(=O)c1ccc2c(c1)n(C)c(=O)c(=O)n2C` (stereo not drawn), the viability is 80.8% (inactive) in assay [1], 83.7% (inactive) in assay [2], 86.4% in assay [3] (setting [6]) and 83.7% in assay [3] (setting [7]). In addition, in assay [3] (H69AR cells + 2 uM doxorubicin), the differential viability (reversal) is -2.65% (inactive). In addition, the inhibition in assay [4] was -4.93% (inactive); in assay [5], 0% (inactive).

Take `CCOc1ccc(C(=O)Cc2ccc3oc(C(=O)O)cc3c2)c(O)c1`: the viability in assay [1] was 89.4% (inactive); in assay [2], 98.8% (inactive); in assay [3] (setting [6]) it was 88.4%; in assay [3] (setting [7]) it was 98.8%. For the same compound, the differential viability (reversal) in assay [3] (H69AR cells + 2 uM doxorubicin) is 10.4% (inactive). The figures for the inhibition in assay [4] and in assay [5] were -4.29% (inactive) and 7.62% (inactive), respectively.

For the compound `COc1cccc(OC)c1OCCCSc1nc(C)cc(=O)[nH]1`, the viability was 107% (inactive) in assay [1], 91.1% (inactive) in assay [2], 96.2% in assay [3] (setting [6]) and 91.1% in assay [3] (setting [7]). For the same compound, the differential viability (reversal) in assay [3] (H69AR cells + 2 uM doxorubicin) is -5.15% (inactive). Also, the inhibition was -4% (inactive) in assay [4] and -5.56% (inactive) in assay [5].

In the case of `CCn1nnc(NC(=O)c2ccccc2Br)n1`, the viability in assay [1] is 103% (inactive); in assay [2] it was 99.9% (inactive); in assay [3] (setting [6]) it was 89.4%; in assay [3] (setting [7]) it was 99.9%. Further, the differential viability (reversal) in assay [3] (H69AR cells + 2 uM doxorubicin) was 10.5% (inactive). Also, the inhibition is -8.93% (inactive) in assay [4] and 2.86% (inactive) in assay [5].

As for `Cc1ccc(NC(=O)c2ccco2)c(NC(=O)c2cccs2)c1`, the viability was 92% (inactive) in assay [1], 88.8% (inactive) in assay [2], 89.9% in assay [3] (setting [6]) and 88.8% in assay [3] (setting [7]). In assay [3] (H69AR cells + 2 uM doxorubicin), the differential viability (reversal) was -1.08% (inactive). For the same compound, the inhibition is -3.73% (inactive) in assay [4] and 8.57% (inactive) in assay [5].

Regarding `Cn1c(=O)c2c(nc(-n3ccnc3)n2C)n(C)c1=O`, the viability in assay [1] is 105% (inactive); in assay [2], 101% (inactive); in assay [3] (setting [6]) it was 92.7%; in assay [3] (setting [7]), 101%. The differential viability (reversal) in assay [3] (H69AR cells + 2 uM doxorubicin) was 8.81% (inactive). In addition, the inhibition in assay [4] is -4.13% (inactive); in assay [5], 1.59% (inactive).

For `O=C(NC1CC2CCC1C2)C1COc2ccccc2O1` (stereo not drawn), the viability in assay [1] is 100% (inactive); in assay [2], 87.9% (inactive); in assay [3] (setting [6]), 83.4%; in assay [3] (setting [7]) it was 87.9%. For the same compound, the differential viability (reversal) in assay [3] (H69AR cells + 2 uM doxorubicin) was 4.5% (inactive). In addition, the results for the inhibition in assay [4] and in assay [5] were -3.55% (inactive) and -2.38% (inactive), respectively.
